Compounds with a hit are over-represented: about 2.2% of the library has one in this group of screens.
HNF4A DNA FP – change in binding of human HNF4A to DNA, primary screen, biochemical, fluorescence polarization, FITC-DNA. Hepatocyte nuclear factor 4-alpha (Homo sapiens), P41235. 1 h. activity change, % at 10 µM. 360,000 tested, 0.3% active. AID 1224865, 2016; in the data active = activity change above about 30%, passing the limit was not always enough
Target sequence (P41235 whole entry, looked up): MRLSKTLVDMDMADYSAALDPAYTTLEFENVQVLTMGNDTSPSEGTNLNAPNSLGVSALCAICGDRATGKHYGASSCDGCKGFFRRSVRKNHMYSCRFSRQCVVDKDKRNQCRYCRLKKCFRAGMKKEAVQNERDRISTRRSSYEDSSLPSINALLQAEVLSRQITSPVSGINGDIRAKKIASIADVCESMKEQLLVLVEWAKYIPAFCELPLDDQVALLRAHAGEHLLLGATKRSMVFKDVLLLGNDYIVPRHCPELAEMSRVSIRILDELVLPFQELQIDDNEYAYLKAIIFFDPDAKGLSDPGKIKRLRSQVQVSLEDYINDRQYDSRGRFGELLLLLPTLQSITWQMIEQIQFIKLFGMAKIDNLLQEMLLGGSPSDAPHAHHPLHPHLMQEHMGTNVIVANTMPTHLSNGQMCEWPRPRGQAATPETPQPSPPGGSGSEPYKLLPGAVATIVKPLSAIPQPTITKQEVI
Granule exo inh – LAMP-1 surface exposure blockers, TALL-104 cells – cell-based, flow cytometry, MLPCN library, primary screen | AID 651702, 2012 | TALL-104 LAMP-1 surface exposure; cells stimulated with thapsigargin and PMA | 360,000 tested, 0.66% active | inhibition, % at 10 µM;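 active = inhibition above about 55%, limit read from the data; inconclusive = no clear call, values can overlap the other calls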
Myeloid diff MLP – induction of myeloid progenitor differentiation, primary screen, cell-based, flow cytometry, MLPCN library. ER-HoxA9 myeloid progenitors, lysozyme-GFP differentiation. calls only at 10 µM. 360,000 tested, 1% active;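 active = normalized GFP-positive differentiation at or above the plate's own cutoff, the solvent-only control mean plus 3 SD; inconclusive = no clear call, values can overlap the other calls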;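 note: cells exposed to compound for four days before flow analysis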
CSN inh – inhibitors of CSN-mediated cullin deneddylation, primary screen, biochemical, fluorescence polarization, uHTS | COP9 signalosome complex subunit 5 (Homo sapiens), Q92905 | Purified CSN, SCF-Nedd8-OG deneddylation | inhibition, % at 12.5 µM | 360,000 tested, 0.38% active;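 active = pattern-corrected inhibition above about 35%, with an unprinted fluorescence ratio check between 0.5 and 1.5, limit read from the data, passing the limit was not always enough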
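Material: purified human Csn5 enzyme expressed in HEK293T cells / Medium: Tris buffer pH 7.5, NaCl, DTT, Tween-20, trehalose, ovalbumin / Compound dosing: 12.5 µM single point / Schedule: 90 min incubation of compound, enzyme and substrate at room temperature / Signal: fluorescence polarization of the substrate / Control set: no-enzyme wells high, enzyme-with-substrate wells low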
Each line names hits and unclear results; the compound was inactive in the other large screens; ! = not confirmed by another sample.

COc1ccc(C(=O)NC(=S)NCc2cccnc2)cc1Cl	none
COc1ccc(C2Nc3cccc4cccc(c34)N2)cc1	none
CC(C)(C)OC(=O)NCc1ccc(NC(=O)c2nc[nH]c2C(=O)NCCNC(=O)c2[nH]cnc2C(=O)Nc2ccc(CNC(=O)OC(C)(C)C)cc2)cc1	Granule exo inh 62
O=C(NCCCN1CCOCC1)c1ccc2c(=O)n(Cc3ccc(Cl)cc3)c(=S)[nH]c2c1	none
COc1cc(CNc2ncnc3c2[nH]c2ccc(C)cc23)cc(OC)c1	Granule exo inh 56
CC(=O)N1CCCc2ccc(NS(=O)(=O)c3ccc(C)c(C)c3)cc21	Myeloid diff MLP active
CCCCn1c(N)c(N(CCOC)C(=O)c2cccc(S(=O)(=O)N(CC)c3ccccc3)c2)c(=O)[nH]c1=O	none
CCCC[C@@H]1Cc2[nH][nH]c(=O)c2[C@H](c2cccc3ccccc23)O1	none
COc1ccc(CCN(/C=C2\Sc3ccccc3C2=O)C(C)=O)cc1OC	Myeloid diff MLP active
N#C/C(=C/c1ccc(N2CCCCC2)o1)C(=O)Nc1ccc(Cl)cc1	Myeloid diff MLP active
CC1(C(=O)NS(=O)(=O)c2cccc(Cl)c2)CCN1C(=O)c1ccccc1 (centres undefined)	none
CC(=O)Nc1ccc2c(O)cc(S(=O)(=O)O)cc2c1	none
CCOc1ccccc1N1CC(C(=O)NNC(=O)c2ccc(F)cc2)CC1=O (centres undefined)	CSN inh active
CCC(=O)N1CCCC(C(=O)c2ccc(-c3ccccc3)cc2)C1 (centres undefined)	none
CC1OC(CC(=O)O)CC2=C1C(=O)c1c(O)cccc1C2=O (centres undefined)	Granule exo inh 88.1 (no result: Myeloid diff MLP)
O=C(NCC1CCCO1)c1cccs1 (centres undefined)	Myeloid diff MLP active
CC(C(=O)Nc1ccc(C(=O)O)c(O)c1)N1C(=O)/C(=C\c2ccco2)SC1=S (centres undefined)	Myeloid diff MLP inconclusive, CSN inh 53
COc1ccc(-c2[nH]c(-c3ccc(C)cc3)nc2SCC(=O)Nc2nccs2)cc1	HNF4A DNA FP 30
CC(C)CN(CCCNC(=O)CN1C(=O)COc2ccc(S(=O)(=O)N3CCOCC3)cc21)CC(C)C	none
CC1CCCCC1NC(=O)CN1C(=O)NC(C)(c2cc(F)ccc2F)C1=O (centres undefined)	none
COCCCn1c(=O)/c(=C\c2ccc(OC(F)F)c(OC)c2)s/c1=C(/C#N)C(=O)NCCOC	HNF4A DNA FP 74, CSN inh 57
COc1ccc(NC(=O)C/C(C)=N/NC(=O)c2cnccn2)cc1	HNF4A DNA FP 30
CC1CCCC(C)N1C(=O)c1cc(-c2ccco2)on1 (centres undefined)	Myeloid diff MLP active
COC(=O)CCC(C)N1CCC(Oc2ccc(C(=O)NCc3ccccn3)cc2)CC1 (centres undefined)	none
COC(=O)c1c(NC(=O)CC2Nc3cc(C)c(C)cc3NC2=O)sc(C)c1C (centres undefined)	Myeloid diff MLP inconclusive
CN1CCN(NC(=O)c2cn(-c3ccccc3)nc2-c2cccc(Br)c2)CC1	HNF4A DNA FP 46.0
COc1cc(OC)c(OC)cc1/C=C/C(=O)c1ccc(NS(=O)(=O)c2ccc(C)cc2)cc1	Myeloid diff MLP active
CC[C@]12C(=O)N(C)C[C@H]([C@@H]3C(=O)N(Cc4ccccc4)C(=O)[C@@H]31)N2C(=O)c1ccccc1	Myeloid diff MLP active
COc1ccc(N2CCN(Cc3nc4scc(-c5ccccc5)c4c(=O)[nH]3)CC2)cc1	none
COc1ccc(CCNC(=O)COC(=O)CSc2ccc(C(N)=O)cc2[N+](=O)[O-])cc1OC	none
CCOc1ccc(NS(=O)(=O)c2ccc3c(c2)CCN3C(C)=O)cc1	Myeloid diff MLP active
CC(=O)Oc1ccc(/C=N/NC2=NS(=O)(=O)c3ccccc32)cc1	none
CCN(CC(=O)NCc1ccccn1)S(=O)(=O)c1cc(Cl)ccc1Cl	none
O=C(CCS(=O)(=O)c1cc2c(cc1Cl)NC(=O)CO2)NCCc1ccccc1	none
CC1(C(=O)NS(=O)(=O)c2ccccc2)CCN1C(=O)Cc1cc(F)ccc1F (centres undefined)	none
C=CCn1c(SCc2ccc3c(c2)OCO3)nc2scc(-c3ccco3)c2c1=O	CSN inh 57.5
COC(=O)c1cc(C(=O)OCC(=O)c2ccc3c(c2)NC(=O)CO3)cc([N+](=O)[O-])c1	CSN inh 70.1
COc1ccccc1NC(=O)c1cc2c(CO)cnc(C)c2oc1=Nc1ccccc1	Granule exo inh 81
CC(=O)c1ccc(S(=O)(=O)N(C)CC(=O)N2CCCCCC2)cc1	none
O=C(NCc1ccccc1)NC(=O)c1ccccc1F	none
CCCNC(=O)C(Cc1cccc(OC)c1)NC(=O)c1ccc(C(C)(C)C)cc1 (centres undefined)	none
CN(c1ccc(C(=O)Nc2ccc3c(c2)OCO3)cc1)S(C)(=O)=O	none
CCCCCCSc1cc(-c2nc3cc(C)ccn3c2NCCCC)ccc1OC	Myeloid diff MLP active!
CSCCC(NC(=O)COc1ccccc1)C(=O)N1CC(C)OC(C)C1 (centres undefined)	none
COc1ccc(S(=O)(=O)Oc2ccc3ccccc3c2)cc1	none
Cc1ccc2cc(CCNC(=O)C(C)C)c(=O)[nH]c2c1C	none
O=C(CCn1nnnc1CN1CCOCC1)N1CCC(c2ccccc2F)C1 (centres undefined)	none
O=C(NC1CCN(C(=S)NCc2ccco2)CC1)NC12CC3CC(CC(C3)C1)C2	HNF4A DNA FP 43.5
CCCCCCN1C(=O)CC(NC(=O)OCC2c3ccccc3-c3ccccc32)C/C=C\C1C(C)C (centres undefined)	none
Cc1ccc(S(=O)(=O)NC2CCC(C(=O)O)CC2)cc1 (centres undefined)	Myeloid diff MLP active
O=C(CS(=O)(=O)c1ccccc1)Nc1nnc(Cc2ccccc2)s1	none
O=C(NNC(=O)c1ccc(NC(=O)c2ccccc2)cc1)Nc1ccccc1	Myeloid diff MLP active
CCC1(CC)C(=O)NC(=O)NC1=S	none
CCCN1C(=O)/C(=C/c2ccc(N3CCOCC3)cc2)NC1=S	HNF4A DNA FP 90
COc1ccc(-c2[nH]ncc2N=Nc2cc(C)cc(C)c2)cc1	Myeloid diff MLP active
O=C(C[C@@H]1C/C=C\C[C@H](Cc2ccc(F)cc2)C(=O)OC[C@@H]2CCCN2C1=O)N[C@H](CO)Cc1ccccc1	none
CC(C)(C)Cc1nnc(NC(=O)c2ccco2)s1	none
Cc1cc2nc3c(=O)n(CCc4ccccc4)c(=O)[nH]c3nc2cc1N	none
CCOC(=O)CCC(=O)O[C@H]1[C@H](O[C@@H]2[C@@H](C)[C@H](O[C@H]3C[C@@](C)(OC)[C@@H](O)[C@H](C)O3)[C@@H](C)C(=O)O[C@H](CC)[C@@](C)(O)[C@H](O)[C@@H](C)C(=O)[C@H](C)C[C@@]2(C)O)O[C@H](C)C[C@@H]1N(C)C	Myeloid diff MLP active
COc1ccc(CN(C)CCCn2cnc3c(OCc4ccccc4)ncnc32)cc1OC	none
Cc1ccc([C@H]2C[C@H](O)[C@@H](n3cc(COC(=O)c4ccccc4)nn3)CN2Cc2cccs2)cc1	none
